In ChEMBL document CHEMBL1140543, “Biphenyls as potent vitronectin receptor antagonists. Part 3: Squaric acid amides” (Bioorg Med Chem Lett, 2007):

Tests used:
[1] = target: T1, Integrin alpha-V/beta-3 (Homo sapiens, UniProt P05106+P06756); experiment: Binding affinity to integrin alpha-v-beta-3 receptor; format: protein-complex assay
Target sequence in this assay (P05106 27-788 limits assumed): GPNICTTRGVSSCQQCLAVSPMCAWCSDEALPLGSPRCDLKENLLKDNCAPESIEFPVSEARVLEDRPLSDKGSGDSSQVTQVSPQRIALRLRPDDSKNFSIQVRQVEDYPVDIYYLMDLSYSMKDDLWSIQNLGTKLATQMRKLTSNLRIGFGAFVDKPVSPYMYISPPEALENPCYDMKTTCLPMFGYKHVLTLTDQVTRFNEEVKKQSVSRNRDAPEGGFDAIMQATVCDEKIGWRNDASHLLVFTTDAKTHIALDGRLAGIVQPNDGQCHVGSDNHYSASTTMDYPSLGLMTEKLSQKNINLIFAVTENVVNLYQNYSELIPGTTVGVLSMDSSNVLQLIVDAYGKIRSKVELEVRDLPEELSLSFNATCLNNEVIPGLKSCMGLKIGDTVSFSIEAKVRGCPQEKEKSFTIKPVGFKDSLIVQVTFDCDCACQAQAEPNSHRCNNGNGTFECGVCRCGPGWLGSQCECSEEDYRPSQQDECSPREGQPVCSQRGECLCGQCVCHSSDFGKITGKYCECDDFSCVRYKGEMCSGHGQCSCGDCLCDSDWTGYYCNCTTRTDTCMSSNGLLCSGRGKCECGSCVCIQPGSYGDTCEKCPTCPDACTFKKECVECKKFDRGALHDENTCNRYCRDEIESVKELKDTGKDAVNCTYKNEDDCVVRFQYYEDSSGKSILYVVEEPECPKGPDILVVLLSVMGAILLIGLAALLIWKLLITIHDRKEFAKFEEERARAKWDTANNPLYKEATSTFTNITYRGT
Target sequence in this assay (P06756 31-889 limits assumed): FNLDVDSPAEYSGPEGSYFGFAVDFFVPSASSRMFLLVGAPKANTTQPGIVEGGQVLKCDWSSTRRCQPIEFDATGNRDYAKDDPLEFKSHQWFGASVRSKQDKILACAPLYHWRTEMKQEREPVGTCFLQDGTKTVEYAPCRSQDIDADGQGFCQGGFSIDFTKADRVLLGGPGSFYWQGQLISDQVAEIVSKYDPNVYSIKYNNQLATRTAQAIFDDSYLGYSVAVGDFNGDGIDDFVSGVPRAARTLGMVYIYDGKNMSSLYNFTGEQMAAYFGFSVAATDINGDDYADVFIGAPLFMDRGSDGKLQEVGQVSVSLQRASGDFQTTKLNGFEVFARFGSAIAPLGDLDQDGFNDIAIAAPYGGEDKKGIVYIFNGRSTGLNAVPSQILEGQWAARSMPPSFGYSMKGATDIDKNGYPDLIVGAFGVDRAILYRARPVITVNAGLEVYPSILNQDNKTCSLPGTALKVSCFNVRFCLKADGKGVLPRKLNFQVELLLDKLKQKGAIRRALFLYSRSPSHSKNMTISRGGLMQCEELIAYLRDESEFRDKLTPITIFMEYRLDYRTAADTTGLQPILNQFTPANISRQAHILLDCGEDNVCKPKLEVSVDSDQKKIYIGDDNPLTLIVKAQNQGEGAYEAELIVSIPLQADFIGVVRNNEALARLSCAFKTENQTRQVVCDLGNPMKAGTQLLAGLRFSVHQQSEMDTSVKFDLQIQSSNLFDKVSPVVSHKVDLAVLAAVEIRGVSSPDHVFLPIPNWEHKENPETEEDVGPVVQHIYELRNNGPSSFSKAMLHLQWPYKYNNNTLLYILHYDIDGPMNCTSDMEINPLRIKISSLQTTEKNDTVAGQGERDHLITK
Target sequence in this assay (P06756 891-1048 limits assumed): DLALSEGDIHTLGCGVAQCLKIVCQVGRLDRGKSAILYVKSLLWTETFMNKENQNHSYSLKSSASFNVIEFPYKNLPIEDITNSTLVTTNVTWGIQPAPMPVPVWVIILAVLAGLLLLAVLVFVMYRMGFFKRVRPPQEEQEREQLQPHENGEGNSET

[2] = target: Integrin alpha-IIb/beta-3 (Homo sapiens, UniProt P05106+P08514); experiment: Binding affinity to GP2b3a receptor; format: protein-complex assay
[3] = target: T1, Integrin alpha-V/beta-3; experiment: Antagonist activity at human integrin alpha-v-beta-3 receptor expressed in HEK293 cells; format: functional, cell-based
How it was run: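 HEK 293 cells transfected with human αvβ3 were used. Inhibition of the adhesion of purified human vitronectin to these cells gave the cellular αvβ3 affinity.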

[4] = Inhibition of smooth muscle cell migration; format: functional, Homo sapiens
[5] = target: Albumin (Homo sapiens, UniProt P02768); experiment: Binding affinity to human serum albumin by equilibrium dialysis
[6] = test system: Liver microsomes; experiment: Clearance in rat liver microsomes; format: ADME, Microsome

Sequence of Integrin alpha-IIb/beta-3 (P05106 27-788 limits assumed): as the sequence (P05106 27-788 limits assumed) above
Sequence of Integrin alpha-IIb/beta-3 (P08514 32-887 limits assumed): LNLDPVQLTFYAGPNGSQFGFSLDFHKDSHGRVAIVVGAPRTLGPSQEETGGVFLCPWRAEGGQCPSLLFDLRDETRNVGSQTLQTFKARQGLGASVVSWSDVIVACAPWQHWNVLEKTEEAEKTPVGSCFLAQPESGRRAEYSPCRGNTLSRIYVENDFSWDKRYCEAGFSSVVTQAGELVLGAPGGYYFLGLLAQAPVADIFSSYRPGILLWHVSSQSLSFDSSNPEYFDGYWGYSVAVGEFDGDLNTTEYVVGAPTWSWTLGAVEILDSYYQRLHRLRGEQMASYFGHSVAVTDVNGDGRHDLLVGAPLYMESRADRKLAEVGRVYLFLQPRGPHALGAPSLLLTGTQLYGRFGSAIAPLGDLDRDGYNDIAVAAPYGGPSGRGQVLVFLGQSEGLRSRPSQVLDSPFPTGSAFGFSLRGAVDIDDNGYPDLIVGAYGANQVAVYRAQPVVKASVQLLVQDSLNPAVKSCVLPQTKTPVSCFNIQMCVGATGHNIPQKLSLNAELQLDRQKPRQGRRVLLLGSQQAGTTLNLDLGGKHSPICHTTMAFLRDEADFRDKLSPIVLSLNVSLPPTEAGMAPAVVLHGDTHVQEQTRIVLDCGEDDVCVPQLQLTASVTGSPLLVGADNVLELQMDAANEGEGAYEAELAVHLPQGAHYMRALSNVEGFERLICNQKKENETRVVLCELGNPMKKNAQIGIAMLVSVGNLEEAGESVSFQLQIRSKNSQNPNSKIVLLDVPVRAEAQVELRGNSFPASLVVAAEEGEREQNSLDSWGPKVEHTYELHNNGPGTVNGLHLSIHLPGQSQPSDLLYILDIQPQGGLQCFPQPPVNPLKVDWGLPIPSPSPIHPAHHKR
Sequence of Integrin alpha-IIb/beta-3 (P08514 891-1039 limits assumed): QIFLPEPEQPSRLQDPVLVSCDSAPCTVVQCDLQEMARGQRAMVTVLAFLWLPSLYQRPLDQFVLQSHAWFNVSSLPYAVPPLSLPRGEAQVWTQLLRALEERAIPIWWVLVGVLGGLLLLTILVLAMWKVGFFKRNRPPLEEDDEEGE
Sequence of Albumin (P02768 whole entry): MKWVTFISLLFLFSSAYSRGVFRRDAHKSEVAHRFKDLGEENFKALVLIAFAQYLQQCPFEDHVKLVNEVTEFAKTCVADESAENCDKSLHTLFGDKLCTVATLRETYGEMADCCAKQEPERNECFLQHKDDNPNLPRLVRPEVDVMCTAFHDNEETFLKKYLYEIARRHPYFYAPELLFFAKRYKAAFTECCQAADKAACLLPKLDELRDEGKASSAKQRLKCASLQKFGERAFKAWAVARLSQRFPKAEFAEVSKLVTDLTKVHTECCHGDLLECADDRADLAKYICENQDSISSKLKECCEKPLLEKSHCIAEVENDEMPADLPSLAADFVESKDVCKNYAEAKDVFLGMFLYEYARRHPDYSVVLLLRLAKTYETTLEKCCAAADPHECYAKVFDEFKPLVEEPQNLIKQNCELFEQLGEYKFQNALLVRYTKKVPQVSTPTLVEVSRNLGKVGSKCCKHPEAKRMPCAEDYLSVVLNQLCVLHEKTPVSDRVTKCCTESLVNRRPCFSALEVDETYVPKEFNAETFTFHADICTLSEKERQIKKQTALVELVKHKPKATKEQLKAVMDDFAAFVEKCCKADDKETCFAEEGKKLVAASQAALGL

## Cc1cc(C)c(S(=O)(=O)N[C@@H](Cc2ccc(-c3cccc(Nc4c(NCc5ccccc5)c(=O)c4=O)c3)cc2)C(=O)O)c(C)c1
[1]
  Ki: 25 nM

## Cc1cc(C)c(S(=O)(=O)N[C@@H](Cc2ccc(-c3cccc(NC(=O)c4ccccn4)c3)cc2)C(=O)O)c(C)c1
[1]
  Ki: > 2000 nM

## Cc1cc(C)c(S(=O)(=O)N[C@@H](Cc2ccc(-c3cccc(NC(=O)c4ccncc4)c3)cc2)C(=O)O)c(C)c1
[1]
  Ki: 700 nM

## Cc1cc(C)c(S(=O)(=O)N[C@@H](Cc2ccc(-c3cccc(Nc4c(NCc5ccccn5)c(=O)c4=O)c3)cc2)C(=O)O)c(C)c1
[1]
  Ki: 11 nM

## Cc1cc(C)c(S(=O)(=O)N[C@@H](Cc2ccc(-c3cccc(NC(=O)c4ccco4)c3)cc2)C(=O)O)c(C)c1
[1]
  Ki: 650 nM

## Cc1cc(C)c(S(=O)(=O)N[C@@H](Cc2ccc(-c3cccc(NC(=O)c4cccnc4)c3)cc2)C(=O)O)c(C)c1
[1]
  Ki: 400 nM

## Cc1cc(C)c(S(=O)(=O)N[C@@H](Cc2ccc(-c3cccc(NC(=O)c4ncc[nH]4)c3)cc2)C(=O)O)c(C)c1
[1]
  Ki: 1 nM

## Cc1cc(C)c(S(=O)(=O)N[C@@H](Cc2ccc(-c3cccc(NC(=O)NC4CC4)c3)cc2)C(=O)O)c(C)c1
[2]
  Ki: 128 nM
[3]
  Activity: 85 nM
[4]
  Activity: 390 nM
[5]
  Kd: 740 nM

## CC1(C)C2CC[C@]1(S(=O)(=O)N[C@@H](Cc1ccc(-c3cccc(Nc4c(NC5CC5)c(=O)c4=O)c3)cc1)C(=O)O)C(=O)C2
[1]
  Ki: 0.1 nM

## Cc1cc(C)c(S(=O)(=O)N[C@@H](Cc2ccc(-c3cccc(Nc4n[s+]([O-])nc4NC4CC4)c3)cc2)C(=O)O)c(C)c1 (some centres not stated)
[1]
  Ki: 18 nM

## Cc1cc(C)c(S(=O)(=O)N[C@@H](Cc2ccc(-c3cccc(NC4=NCCN4)c3)cc2)C(=O)O)c(C)c1
[1]
  Ki: 1.3 nM

## CS(=O)(=O)N[C@@H](Cc1ccc(-c2cccc(Nc3c(NC4CC4)c(=O)c3=O)c2)cc1)C(=O)O
[1]
  Ki: 10 nM

## Cc1cc(C)c(S(=O)(=O)N[C@@H](Cc2ccc(-c3cccc(Nc4c(NC5CC5)c(=O)c4=O)c3)cc2)C(=O)O)c(C)c1
[1]
  Ki: 0.5 nM
[2]
  Ki: 47 nM
[3]
  Activity: 13 nM
[4]
  Activity: 10 nM
[5]
  Kd: 420 nM
[6]
  CL: 65 mL/min/kg

## Cc1cc(C)c(S(=O)(=O)N[C@@H](Cc2ccc(-c3cccc(NC(=O)c4ccc[nH]4)c3)cc2)C(=O)O)c(C)c1
[1]
  Ki: 33 nM
